Drawing on ChEMBL document CHEMBL1130107, “Discovery of CGS 27023A, a non-peptidic, potent, and orally active stromelysin inhibitor that blocks cartilage degradation in rabbits” (J Med Chem, 1997), this text covers Ki for 18 molecules.

One may read the Ki as a measure of affinity in units of concentration, obtained from inhibition or displacement.

Experiment [1] addresses T1, Stromelysin-1 (Homo sapiens, UniProt P08254). As to the kind of experiment: Inhibition activity against recombinant human stromelysin (Matrix metalloprotease-3).
In experiment [2] the target is T1, Stromelysin-1. As to the kind of experiment: Inhibition activity against recombinant human stromelysin (Matrix metalloprotease-3) (Inactive). Put shortly: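 Substance P (0.5 mM) cleaved by recombinant human stromelysin (8 μg, 2 units) for 30 min at 37 °C with test compound diluted from 10 mM stock into assay buffer. Reaction stopped with 10 mM EDTA. Substance P 7-11 fragment quantified by RP-8 HPLC. IC50 versus inhibitor-free control, mean of two independent measurements. Ki derived from mean IC50 by Waley's method.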

SMILES strings stand for the structures.

T1 sequence (P08254 whole entry, the tested form may be a part): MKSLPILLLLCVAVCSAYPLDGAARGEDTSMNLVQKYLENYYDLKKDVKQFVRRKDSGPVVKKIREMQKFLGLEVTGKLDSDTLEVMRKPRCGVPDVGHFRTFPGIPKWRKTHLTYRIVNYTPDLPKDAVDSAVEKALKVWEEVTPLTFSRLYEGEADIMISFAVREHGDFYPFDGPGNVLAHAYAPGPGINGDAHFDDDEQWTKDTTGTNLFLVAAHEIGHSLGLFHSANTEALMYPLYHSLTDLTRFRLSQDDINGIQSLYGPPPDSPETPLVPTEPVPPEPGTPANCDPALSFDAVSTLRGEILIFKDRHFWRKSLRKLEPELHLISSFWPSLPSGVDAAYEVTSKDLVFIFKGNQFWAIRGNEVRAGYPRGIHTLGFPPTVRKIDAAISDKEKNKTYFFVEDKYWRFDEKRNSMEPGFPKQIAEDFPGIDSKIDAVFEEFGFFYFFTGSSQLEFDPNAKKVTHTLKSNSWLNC

In the case of `COc1ccc(S(=O)(=O)N(Cc2ccccc2)[C@H](CC(C)C)C(=O)NO)cc1`, in experiment [1], the inhibitory constant (Ki) was found to be 23 nM. The same measure, in the same setting: to `COc1ccc(S(=O)(=O)N(Cc2ccccc2)[C@H](Cc2ccccc2)C(=O)NO)cc1` belongs 29 nM.

Regarding `CC(C)CN(CC(=O)NO)S(=O)(=O)c1ccc([N+](=O)[O-])cc1`, in experiment [2], the inhibition constant (Ki) result was “Not Active”.

For `COc1ccc(S(=O)(=O)N(Cc2ccccc2)C(C)C(=O)NO)cc1` (stereo not drawn), in experiment [1], the inhibition constant Ki was determined as 86 nM. Still for that read-out and setting: to `COc1ccc(S(=O)(=O)NCC(=O)NO)cc1` belongs 4400 nM.

Turning to `CC(C)CN(CC(=O)NO)S(=O)(=O)c1ccc(S(C)(=O)=O)cc1`, the Ki result in experiment [2] is “Not Active”. On to `COc1ccc(CN(CC(=O)NO)S(=O)(=O)c2ccc(OC)cc2)cc1`, for which the inhibition constant (Ki) in experiment [1] came out at 104 nM. Still for that read-out and setting: the result for `CC(C)CN(CC(=O)NO)S(=O)(=O)c1ccc(N(C)C)cc1` reads 4400 nM. The same measure, in the same setting: to `COc1ccc(S(=O)(=O)N(Cc2ccccc2)[C@@H](C(=O)NO)C(C)C)cc1` belongs 34 nM; to `COc1ccc(S(=O)(=O)N(Cc2ccccc2)[C@@H](C)C(=O)NO)cc1`, 141 nM. The same measure, in the same setting: the result for `COc1ccc(S(=O)(=O)N(CC(=O)NO)Cc2ccccc2)cc1` reads 70 nM; that for `COc1ccc(S(=O)(=O)N(Cc2ccccc2)C(Cc2ccccc2)C(=O)NO)cc1` (stereo not drawn), 71 nM. Take `COc1ccc(S(=O)(=O)N(Cc2ccccc2)C(C(=O)NO)C(C)C)cc1` (stereo not drawn): in experiment [1], the inhibition constant Ki is 92 nM. The same measure, in the same setting: to `COc1ccc(S(=O)(=O)N(CC(=O)NO)CC2CCCCC2)cc1` belongs 61 nM. Consider `CC(C)CN(CC(=O)NO)S(=O)(=O)c1ccc(C(C)(C)C)cc1`, for which the Ki result in experiment [2] was “Not Active”.

Regarding `COc1ccc(S(=O)(=O)N(CC(=O)NO)Cc2ccc3ccccc3n2)cc1`, the inhibition constant Ki in experiment [1] was 134 nM.

Consider `COc1ccc(S(=O)(=O)N(Cc2ccccc2)[C@H](C)C(=O)NO)cc1`, for which, in experiment [1], the inhibition constant (Ki) stood at 36 nM.

With `COc1ccc(S(=O)(=O)N(CCC(C)C)CC(=O)NO)cc1`, the Ki in experiment [1] is 94 nM.
